Like-named read-outs stand apart in the source and are kept apart here.
What was measured:
[1] = biological target: T1, TCCYP51 (Trypanosoma cruzi, UniProt Q7Z1V1); assay: Spectral titration of TCCYP51; type: binding; settings: ligand-free maximum 417 nm
[2] = test system: TC trypomastigotes and amastigotes; assay: Growth inhibition assay in TC cells; type: cell-based, Trypanosoma cruzi; settings: for Effect on parasites in cardiomyocytes at 20 μM: 20 μM compound; for Antiparasitic effect in both human forms of TC: pre-treatment of trypomastigotes, 1–50 μM
Method in brief: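 Trypomastigotes (10^6) pre-exposed 30 min to test compound in DMSO (1–50 μM) or DMSO alone. Then added in triplicate to rat cardiomyocyte monolayers, 10 parasites/cell, for 2 h. Unbound parasites were removed and cultures kept 72 h in DMEM + 10% FBS. T. cruzi per 200 cells and % infection were counted microscopically on Giemsa stain. Mean ± SD; Student t test versus DMSO.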

[3] = test system: TC epimastigotes; assay: TC cellular sterol analysis; type: cell-based, Trypanosoma cruzi; settings: 50 μM, TLC
[4] = biological target: T1, TCCYP51; assay: ESI-MS analysis of non-covalent interactions in TCCYP51; type: binding; settings: ESI-mass spectrometry, 20-HCl 100 μM
[5] = biological target: T1, TCCYP51; settings: read-out: Kd of enzyme/substrate complex formation; preferred substrate; cited from earlier work
[6] = test system: TC epimastigotes; settings: 1 μM; cited from earlier work
[7] = biological target: T1, TCCYP51; type: biochemical; settings: reconstituted enzyme reaction
[8] = test system: rat cardiomyocyte monolayers; assay: Effect on cardiomyocyte monolayers in the growth inhibition assay; type: cell-based; settings: concentrations higher than 10 μM
[9] = test system: TC cells; settings: published values; cited from earlier work

T1 sequence (Q7Z1V1 whole entry): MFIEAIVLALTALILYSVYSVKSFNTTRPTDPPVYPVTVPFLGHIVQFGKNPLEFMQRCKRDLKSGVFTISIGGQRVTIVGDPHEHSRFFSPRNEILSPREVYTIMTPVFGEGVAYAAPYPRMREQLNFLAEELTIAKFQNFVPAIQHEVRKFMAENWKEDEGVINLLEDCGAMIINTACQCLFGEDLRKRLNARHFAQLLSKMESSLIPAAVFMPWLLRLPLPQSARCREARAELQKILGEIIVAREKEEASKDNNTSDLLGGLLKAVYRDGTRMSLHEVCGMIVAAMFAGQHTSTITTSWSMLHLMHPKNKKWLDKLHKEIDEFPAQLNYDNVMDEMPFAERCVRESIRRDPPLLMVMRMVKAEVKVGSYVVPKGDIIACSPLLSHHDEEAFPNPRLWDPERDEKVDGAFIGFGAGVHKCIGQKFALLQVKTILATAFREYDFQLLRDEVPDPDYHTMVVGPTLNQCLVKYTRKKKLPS

## O=C(Nc1ccncc1)C1c2ccccc2Oc2ccccc21 [Compound 7]
[1]
  Spectral Response in TCCYP51, Soret band maximum: 422 nm

## CC1CCC(C(=O)NC(Cc2c[nH]c3ccccc23)C(=O)Nc2ccncc2)CC1 (centres unmarked) [Compound 9]
[1]
  Spectral Response in TCCYP51, Soret band maximum: 422 nm
[2]; 72 h
  Effect on parasites in cardiomyocytes at 20 μM: practically eliminated from cardiomyocytes
[2]
  Antiparasitic effect in both human forms of TC: clear dose-dependent antiparasitic effect

## COc1ccc2c(c1)c(CC(=O)Nc1ccccn1)c(C)n2C(=O)c1ccc(Cl)cc1 [Compound 16]
[1]
  Spectral Response in TCCYP51, Soret band maximum: 416 nm

## COc1ccc2c(c1)c(CC(=O)NCCc1cccnc1)c(C)n2C(=O)c1ccc(Cl)cc1 [Compound 20]
[1]
  Spectral Response in TCCYP51, Soret band maximum: 422 nm
[2]; 72 h
  Effect on parasites in cardiomyocytes at 20 μM: practically eliminated from cardiomyocytes
[2]; TC amastigotes in cardiomyocytes, 72 h
  ED50 (growth inhibition): < 1000 nM
[2]
  Antiparasitic effect in both human forms of TC: clear dose-dependent antiparasitic effect
[3]
  Effect on TC cellular sterol composition: very similar effect on cellular sterol composition
[4]
  Binding stoichiometry to TCCYP51: simultaneous binding of two inhibitor molecules to the enzyme

## COc1ccc2c(c1)c(CC(=O)NCc1ccc(C(F)(F)F)nc1)c(C)n2C(=O)c1ccc(Cl)cc1 [Compound 19]
[1]
  Spectral Response in TCCYP51, Soret band maximum: 420 nm

## C=C(CC[C@@H](C)[C@H]1CC[C@@]2(C)C3=C(CC[C@]12C)[C@@]1(C)CC[C@H](O)C(C)(C)[C@@H]1CC3)C(C)C [24-methylenedihydrolanosterol]
[5]
  Kd: ~1000 nM

## O=C(NC(Cn1ccnc1)c1ccc(Cl)cc1Cl)c1ccc(-c2nnc(-c3ccccc3)o2)cc1 (centres unmarked) [SDZ-284629, N-(1-(2,4-dichlorophenyl)-2-(1H-imidazol-1-yl)ethyl)-4-(5-phenyl-1,3,4-oxadiazol-2-yl)benzamide]
[6]
  Effect on TC cellular sterol composition: the pathway practically stops at the stage of the C14-methylated sterol precursors

## COc1ccc2c(c1)c(CC(=O)NCC(C)c1ccccc1)c(C)n2C(=O)c1ccc(Cl)cc1 (centres unmarked) [Compound 22]
[1]
  Spectral Response in TCCYP51, Soret band maximum: 419 nm
[7]
  Character of TCCYP51 inhibition (reversibility): functionally irreversible
[8]
  Effect on cardiomyocyte monolayers: release cardiomyocyte monolayers at higher concentrations

## CCC(C(=O)Nc1ccncc1)c1ccccc1 (centres unmarked) [Compound 5, 2-phenyl-N-pyridin-4-ylbutanamide]
[1]
  Spectral Response in TCCYP51, Soret band maximum: 422 nm

## COc1ccc2c(c1)c(CC(=O)NC(C)c1ccncc1)c(C)n2C(=O)c1ccc(Cl)cc1 (centres unmarked) [Compound 15]
[1]
  Spectral Response in TCCYP51, Soret band maximum: 422 nm

## COc1ccc2c(c1)c(CC(=O)NCCc1cccc(Cl)c1)c(C)n2C(=O)c1ccc(Cl)cc1 [Compound 21]
[1]
  Spectral Response in TCCYP51, Soret band maximum: 419 nm
[7]
  Character of TCCYP51 inhibition (reversibility): functionally irreversible
[8]
  Effect on cardiomyocyte monolayers: release cardiomyocyte monolayers at higher concentrations

## COc1ccc2c(c1)c(CC(=O)Nc1ncccn1)c(C)n2C(=O)c1ccc(Cl)cc1 [Compound 17]
[1]
  Spectral Response in TCCYP51, Soret band maximum: 417 nm

## COc1ccc2c(c1)c(CC(=O)NCc1ccncc1)c(C)n2C(=O)c1ccc(Cl)cc1 [Compound 14]
[1]
  Spectral Response in TCCYP51, Soret band maximum: 422 nm

## COc1ccc2c(c1)c(CC(=O)NCc1ccccn1)c(C)n2C(=O)c1ccc(Cl)cc1 [Compound 13]
[1]
  Spectral Response in TCCYP51, Soret band maximum: 418 nm
[2]; 72 h
  Effect on parasites in cardiomyocytes at 20 μM: practically eliminated from cardiomyocytes
[2]
  Antiparasitic effect in both human forms of TC: clear dose-dependent antiparasitic effect

## O=C(Cn1ccnc1[N+](=O)[O-])NCc1ccccc1 [benznidazole]
[9]
  ED50 in TC cells: 25000 to 50000 nM

## COc1ccc2c(c1)c(CC(=O)Nc1cccnc1)c(C)n2C(=O)c1ccc(Cl)cc1 [Compound 12]
[1]
  Spectral Response in TCCYP51, Soret band maximum: 422 nm

## COc1ccc2c(c1)c(CC(=O)NCc1ccc(Cl)nc1)c(C)n2C(=O)c1ccc(Cl)cc1 [Compound 18]
[1]
  Spectral Response in TCCYP51, Soret band maximum: 420 nm
[2]; 72 h
  Effect on parasites in cardiomyocytes at 20 μM: practically eliminated from cardiomyocytes
[2]
  Antiparasitic effect in both human forms of TC: clear dose-dependent antiparasitic effect

— article PMC2744100 (Journal of medicinal chemistry, 2009)
